One data set has as its system PBMC. The experiment in a line: Cytotoxicity against human PBMC. The data set is classed as cell-based. In short, it runs like this:
(§1)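 Cytotoxicity was profiled in three cell types: primary human peripheral blood mononuclear (PBM) cells, CEM (a human T-cell-derived line) and Vero (African green monkey kidney epithelial cells).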

A further data set has as its system Huh-7. Kind of data set: Cytotoxicity against human HuH7 cells. It is filed as cell-based. Summed up: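 Huh7 cytotoxicity measured together with the replicon antiviral assay, by extraction and amplification of ribosomal RNA. Each concentration run in triplicate and reported as mean.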
Data set [1] relates to Hepatitis C virus. Kind of data set: Antiviral activity against Hepatitis C virus infected in human HuH7 cells assessed as viral RNA replication. The note with it: Huh-7. The data set is classed as functional, organism-based, Hepacivirus hominis. In short, it runs like this:
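Subgenomic HCV replicon in Huh7 cells; inhibition of HCV RNA replication measured by extraction and amplification of HCV RNA. Each concentration run in triplicate and reported as mean; EC50 derived.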

The test system of another data set is Vero. The experiment in a line: Cytotoxicity against african green monkey Vero cells. The data set is classed as cell-based. The following applies: chlorocebus sabaeus. Summed up: as §1
The next data set deals with CCRF-CEM. The experiment in a line: Cytotoxicity against human CEM cells. The data set is classed as cell-based. Summed up: as §1
Data set [2] deals with T1, Neutrophil elastase (Homo sapiens) (UniProt P08246).
T1 sequence (whole entry): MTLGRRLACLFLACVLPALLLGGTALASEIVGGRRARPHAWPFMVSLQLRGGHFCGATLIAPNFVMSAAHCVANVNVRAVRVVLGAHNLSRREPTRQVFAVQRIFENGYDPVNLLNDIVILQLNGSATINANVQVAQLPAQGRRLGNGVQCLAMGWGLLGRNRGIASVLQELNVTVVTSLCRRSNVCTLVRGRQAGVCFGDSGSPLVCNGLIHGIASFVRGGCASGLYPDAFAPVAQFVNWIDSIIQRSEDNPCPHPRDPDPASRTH
Kind of data set: (§2) Inhibition of human neutrophil elastase.

The target of another data set is T2, Neutrophil elastase (Homo sapiens, UniProt P08246).
T2 sequence (P08246 whole entry): T1 sequence (whole entry)
The description is as §2.

The test system of data set [3] is Hepatitis C virus. Kind of data set: Inhibition of Hepatitis C virus genotype 1b NS3/4A protease D168A mutant. More on the design: species or system Hepatitis C virus subtype 1b. Summed up: (§3)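 Panel of genotype 1b NS3 protease enzymes (wild type and mutants). IC50 and IC90 are averages ± standard error from 2 independent assays. Fold change versus wild type given in parentheses.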

A further data set deals with Plasminogen (Homo sapiens, UniProt P00747). Kind of data set: Inhibition of human plasmin.
Plasminogen, sequence (P00747 97-580 limits assumed): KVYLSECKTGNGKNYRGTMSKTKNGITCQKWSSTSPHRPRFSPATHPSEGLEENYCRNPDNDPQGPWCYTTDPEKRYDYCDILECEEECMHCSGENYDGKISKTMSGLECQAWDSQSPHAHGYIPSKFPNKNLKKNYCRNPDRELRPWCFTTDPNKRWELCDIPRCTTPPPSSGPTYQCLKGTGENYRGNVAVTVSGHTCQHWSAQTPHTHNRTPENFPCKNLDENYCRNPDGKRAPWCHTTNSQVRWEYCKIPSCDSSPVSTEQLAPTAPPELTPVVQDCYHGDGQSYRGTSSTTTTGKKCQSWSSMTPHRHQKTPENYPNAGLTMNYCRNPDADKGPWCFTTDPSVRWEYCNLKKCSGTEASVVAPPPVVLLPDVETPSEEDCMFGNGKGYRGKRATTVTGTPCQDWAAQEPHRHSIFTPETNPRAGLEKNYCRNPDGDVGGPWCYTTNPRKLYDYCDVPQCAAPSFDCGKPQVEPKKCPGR
Plasminogen, sequence (P00747 581-810 limits assumed): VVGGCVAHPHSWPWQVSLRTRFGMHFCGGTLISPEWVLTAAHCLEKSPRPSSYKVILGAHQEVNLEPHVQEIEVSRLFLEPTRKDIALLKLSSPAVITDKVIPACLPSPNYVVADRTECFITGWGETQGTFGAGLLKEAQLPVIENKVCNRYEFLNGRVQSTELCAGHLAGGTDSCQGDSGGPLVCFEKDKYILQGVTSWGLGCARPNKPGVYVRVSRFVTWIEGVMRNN
The test system of data set [4] is Hepatitis C virus. The experiment in a line: Inhibition of Hepatitis C virus genotype 1b NS3/4A protease R155K mutant. More on the design: species or system Hepatitis C virus subtype 1b. Summed up:
as §3

The subject of data set [5] is Hepatitis C virus. Kind of data set: Inhibition of Hepatitis C virus genotype 1b NS3/4A protease V36M mutant. Details: species or system Hepatitis C virus subtype 1b. Summed up: as §3
For data set [6], the system named is Hepatitis C virus. The experiment in a line: Inhibition of Hepatitis C virus genotype 1b NS3/4A protease A156T mutant. Details: species or system Hepatitis C virus subtype 1b. Summed up: as §3
Another data set concerns the target Prothrombin (Homo sapiens, UniProt P00734). The experiment in a line: Inhibition of human thrombin.
In data set [7] the test system is Hepatitis C virus. The experiment in a line: Inhibition of Hepatitis C virus genotype 1b wild type NS3/4A protease. More on the design: species or system Hepatitis C virus subtype 1b. In short, it runs like this:
as §3

Data set [8] has as its system Hepatitis C virus. The experiment in a line: Inhibition of Hepatitis C virus genotype 1b NS3/4A protease A156S mutant. More on the design: species or system Hepatitis C virus subtype 1b. Summed up: as §3
For data set [9], the system named is Hepatitis C virus. The experiment in a line: Inhibition of Hepatitis C virus genotype 1b NS3/4A protease V170A mutant. More on the design: species or system Hepatitis C virus subtype 1b. Summed up: as §3
Data set [10] relates to Hepatitis C virus. The experiment in a line: Inhibition of Hepatitis C virus genotype 1b NS3/4A protease D168V mutant. Details: species or system Hepatitis C virus subtype 1b. Summed up:
as §3

The target of a further data set is Cathepsin S (Homo sapiens, UniProt P25774). Kind of data set: Inhibition of human cathepsin S.

`CCCC(NC(=O)C1CCN1C(=O)[C@@H](NC(=O)[C@@H](NC(=O)c1cnccn1)C1CCCCC1)C(C)(C)C)C(=O)C(=O)NC1CC1` (stereo partly specified): the CC50 in the data set with PBMC is over 100 µM; in the data set on Huh-7 it was over 10 µM; in the data set with Vero, over 100 µM; with CCRF-CEM, over 100 µM. Moreover, the EC50 with Hepatitis C virus [1] is over 10 µM. Besides, the EC90 in the data set with Hepatitis C virus [1] is over 10 µM.

Turning to `CCCC(NC(=O)C1N(C(=O)[C@@H](NC(=O)[C@@H](NC(=O)c2cnccn2)C2CCCCC2)C(C)(C)C)CC12Cc1ccccc1C2)C(=O)C(=O)NC1CC1` (stereo partly specified), the CC50 in the data set on PBMC was over 100 µM; in the data set with Huh-7, over 10 µM; with Vero it was over 100 µM; in the data set on CCRF-CEM it was 72 µM. Moreover, in the data set with Hepatitis C virus [1], the EC50 is over 10 µM. The EC90 in the data set on Hepatitis C virus [1] was over 10 µM.

For the compound `CC(C)(C)[C@H](NC(=O)NC1CCCCC1)C(=O)N1CC2(Cc3ccccc3C2)C1C(=O)NC(CC1CCC1)C(=O)C(=O)NC1CC1` (stereo partly specified), the CC50 in the data set with PBMC is 15 µM; with Huh-7 it was 5.5 µM; in the data set on Vero, 26 µM; in the data set on CCRF-CEM it was 15 µM. Moreover, the EC50 in the data set with Hepatitis C virus [1] stood at 5.8 µM. Further, in the data set on Hepatitis C virus [1], the EC90 amounted to 9.8 µM.

With `CCCC(NC(=O)C1N(C(=O)[C@@H](NC(=O)[C@@H](NC(=O)c2cnccn2)C2CCCCC2)C(C)(C)C)CC12CCCCC2)C(=O)C(=O)NCCF` (stereo partly specified), the CC50 with PBMC was 32 µM; in the data set with Huh-7, over 10 µM; in the data set with Vero it was 21 µM; with CCRF-CEM it was 5.4 µM. In the data set on Hepatitis C virus [1], the EC50 was found to be 5.4 µM. Further, the EC90 with Hepatitis C virus [1] amounted to 9.7 µM.

As for `CCCC(NC(=O)C1N(C(=O)[C@@H](NC(=O)NC2CCCCC2)C(C)(C)C)CC12Cc1ccccc1C2)C(=O)C(=O)NC1CC1` (stereo partly specified), the CC50 with PBMC was found to be 30 µM; in the data set on Huh-7 it was 8.2 µM; with Vero it was 44 µM. For the same compound, the EC50 in the data set on Hepatitis C virus [1] was 8.9 µM. Moreover, in the data set on Hepatitis C virus [1], the EC90 turned out to be 30 µM.

For `CCCC(NC(=O)C1N(C(=O)[C@@H](NC(=O)NC(C)(C)C)C(C)(C)C)CC12Cc1ccccc1C2)C(=O)C(=O)NC1CC1` (stereo partly specified), the values for the CC50 with PBMC, with Huh-7 and in the data set on Vero were over 100 µM, 27 µM and over 100 µM, respectively. In the data set with Hepatitis C virus [1], the EC50 turned out to be 13 µM. The EC90 in the data set with Hepatitis C virus [1] is 31 µM.

With `CC(C)(C)NC(=O)N[C@H](C(=O)N1C[C@H]2[C@@H]([C@H]1C(=O)NC(CC1CCC1)C(=O)C(N)=O)C2(C)C)C(C)(C)C` (stereo partly specified) [BOCEPREVIR], the IC90 is over 100 µM in data set [2], over 100 µM against Plasminogen, under 1.4 µM against Prothrombin and over 100 µM against Cathepsin S. Further, the IC50 at Neutrophil elastase is at least 100 µM; at Plasminogen, over 100 µM; against Prothrombin, under 1 µM; on Cathepsin S it was over 100 µM. For the same compound, the EC90 with Hepatitis C virus [3] is 4.7 µM; in the data set on Hepatitis C virus [4], 4.8 µM; in the data set with Hepatitis C virus [5], 5.6 µM; in the data set with Hepatitis C virus [1], 0.03 µM; in the data set on Hepatitis C virus [6], over 100 µM; in the data set on Hepatitis C virus [7] it was 1 µM. Moreover, the EC90 in the data set with Hepatitis C virus [8] was at least 100 µM; with Hepatitis C virus [9], 7.7 µM; in the data set on Hepatitis C virus [10] it was 0.9 µM. In addition, the CC50 in the data set with PBMC is over 100 µM; with Huh-7, over 10 µM; in the data set with Vero it was over 100 µM; with CCRF-CEM it was over 100 µM. For the same compound, in the data set on Hepatitis C virus [1], the concentration for a half-maximal effect (EC50) was 0.01 µM.

Regarding `CCCC(NC(=O)C1N(C(=O)[C@@H](NC(=O)C2CCCCC2)C(C)(C)C)CC12Cc1ccccc1C2)C(=O)C(=O)NC1CC1` (stereo partly specified), the CC50 came out at 31 µM in the data set on PBMC, 10 µM in the data set on Huh-7, 43 µM in the data set with Vero and 22 µM in the data set on CCRF-CEM. Further, the EC50 in the data set with Hepatitis C virus [1] was over 10 µM. In addition, the EC90 in the data set on Hepatitis C virus [1] was over 10 µM.

With `CCCC(NC(=O)C1N(C(=O)[C@@H](NC(=O)Nc2ccccc2)C(C)(C)C)CC12Cc1ccccc1C2)C(=O)C(=O)NC1CC1` (stereo partly specified), the CC50 in the data set with PBMC is 15 µM; in the data set with Huh-7 it was over 10 µM; in the data set with Vero, 46 µM. In the data set with Hepatitis C virus [1], the EC50 is over 10 µM. In the data set on Hepatitis C virus [1], the EC90 is over 10 µM.

On to `CC(C)(C)[C@H](NC(=O)[C@@H](NC(=O)c1cnccn1)C1CCCCC1)C(=O)N1CC2(Cc3ccccc3C2)C1C(=O)NC(CC1CCC1)C(=O)C(=O)NC1CC1` (stereo partly specified), for which the CC50 with PBMC is 29 µM; in the data set on Vero, over 100 µM; in the data set on CCRF-CEM it was 43 µM. Also, in the data set with Hepatitis C virus [1], the EC50 is 0.7 µM. Also, in the data set with Hepatitis C virus [1], the EC90 turned out to be 1 µM.

Turning to `CCCC(NC(=O)C1N(C(=O)[C@@H](NC(=O)Nc2ccc(OC)cc2)C(C)(C)C)CC12Cc1ccccc1C2)C(=O)C(=O)NC1CC1` (stereo partly specified), the CC50 in the data set on PBMC is 22 µM; in the data set with Huh-7 it was over 10 µM; in the data set with Vero, 43 µM. Moreover, in the data set on Hepatitis C virus [1], the EC50 is over 10 µM. In addition, the EC90 in the data set on Hepatitis C virus [1] is over 10 µM.

For the compound `CCCC(NC(=O)C1CCN1C(=O)[C@@H](NC(=O)[C@@H](NC(=O)c1cnccn1)C1CCCCC1)C(C)(C)C)C(=O)C(=O)NCCF` (stereo partly specified), the CC50 in the data set on PBMC was 80 µM; with Huh-7, over 10 µM; with Vero, over 100 µM; in the data set on CCRF-CEM, 52 µM. In the data set on Hepatitis C virus [1], the EC50 was over 10 µM. Also, in the data set on Hepatitis C virus [1], the EC90 is over 10 µM.

As for `CC(C)(C)[C@H](NC(=O)[C@@H](NC(=O)c1cnccn1)C1CCCCC1)C(=O)N1CC2(Cc3ccccc3C2)C1C(=O)NC(CC1CC1)C(=O)C(=O)NC1CC1` (stereo partly specified), the CC50 was 12 µM in the data set on PBMC, over 100 µM in the data set with Vero and 14 µM with CCRF-CEM. Further, the EC50 in the data set on Hepatitis C virus [1] is 0.8 µM. Moreover, in the data set with Hepatitis C virus [1], the EC90 stood at 1.5 µM.

As for `C=CCNC(=O)C(=O)C(CCC)NC(=O)C1CCN1C(=O)[C@@H](NC(=O)[C@@H](NC(=O)c1cnccn1)C1CCCCC1)C(C)(C)C` (stereo partly specified), the CC50 is 27 µM in the data set on PBMC, over 10 µM with Huh-7, over 100 µM in the data set on Vero and 30 µM in the data set on CCRF-CEM. Further, the EC50 in the data set with Hepatitis C virus [1] is over 10 µM. Besides, in the data set on Hepatitis C virus [1], the EC90 was over 10 µM.

Turning to `CCCC(NC(=O)C1N(C(=O)[C@@H](NC(=O)CC(C)(C)C)C(C)(C)C)CC12Cc1ccccc1C2)C(=O)C(=O)NC1CC1` (stereo partly specified), the CC50 in the data set with PBMC was 44 µM; with Huh-7 it was over 10 µM; in the data set with Vero it was 46 µM; with CCRF-CEM, 35 µM. The EC50 in the data set on Hepatitis C virus [1] was over 10 µM. Further, the EC90 in the data set on Hepatitis C virus [1] is over 10 µM.

On to `CCCC(NC(=O)C1N(C(=O)[C@@H](NC(=O)NC2CCCC2)C(C)(C)C)CC12Cc1ccccc1C2)C(=O)C(=O)NC1CC1` (stereo partly specified), for which the CC50 in the data set with PBMC was over 100 µM; in the data set with Huh-7 it was over 10 µM; with Vero, 95 µM. Further, in the data set on Hepatitis C virus [1], the EC50 is over 10 µM. In addition, the EC90 in the data set with Hepatitis C virus [1] was over 10 µM.

Regarding `CCCC(NC(=O)C1CCN1C(=O)[C@@H](NC(=O)[C@@H](NC(=O)c1cnccn1)C1CCCCC1)C(C)(C)C)C(=O)C(=O)NCCOC` (stereo partly specified), the CC50 is over 100 µM in the data set with PBMC, over 10 µM in the data set on Huh-7, over 100 µM with Vero and 38 µM in the data set with CCRF-CEM. The half-maximal effective concentration (EC50) in the data set with Hepatitis C virus [1] is over 10 µM. Further, in the data set with Hepatitis C virus [1], the EC90 was over 10 µM.

(Values after ChEMBL document CHEMBL2440035, “Azetidines and spiro azetidines as novel P2 units in hepatitis C virus NS3 protease inhibitors” (Bioorg Med Chem Lett, 2013).)
